Measurements from different studies.
Each line is one published result; the experiments were not run side by side.
Target: Calcium/calmodulin-dependent protein kinase type 1D (CAMK1D, Homo sapiens, UniProt Q8IU85)

SMILES | read-out | mode | technique | tested at | measurement | result
CN(CCCC(F)(F)F)c1nccc(-c2cnn3ncccc23)n1 | binding | – | – | 1 µM | remaining binding | 86%
COc1cccc2c(NCc3ccccc3)nc(-n3c(N)nc4ccccc43)nc12 | target engagement in cells | inhibitor | chemoproteomics | 20 mM | inhibition | 0%
O=C(NC[C@@H]1[C@H]2CN(C(=O)OCc3cc(C(F)(F)F)cc(C(F)(F)F)c3)C[C@@H]12)c1ccc2[nH]nnc2c1 | cell-free assay | – | competition with immobilised ligand | 1 µM | remaining binding | 100%
CCN(CC)c1ccc(C2=NNC(=O)CC2C)cc1[N+](=O)[O-] (stereo not drawn) | enzyme activity | inhibitor | – | 10 µM | remaining activity | 105%
Cn1c2c(Cl)c(Cl)ccc2c2cn[nH]c(=O)c21 | thermal stability | – | DSF | 10 µM | ΔTm | -0.1 °C
Cc1cc(-n2nc(Cc3cc(F)cc(C(F)(F)F)c3)nc2C)ccc1C(N)=O | cell-free assay | – | competition with immobilised ligand | 1 µM | remaining binding | 96%
COc1cc2ncnc(Nc3ccc(Oc4ccccc4)cc3C)c2cc1OC | enzyme activity | inhibitor | – | 1 µM | inhibition | 1%
Cc1ccc(NC(=O)c2ccc(C)c(C(F)(F)F)c2)cc1C#Cc1nn(C2CCC(O)CC2)c2ncnc(N)c12 (stereo not drawn) | cell-free assay | – | – | 10 µM | remaining signal | 92%
CN(C)C(=O)Cn1cc(-c2nc(C3(c4ccc(-c5cnc(N)nc5)cc4)CC3)no2)cn1 | cell-free assay | – | competition with immobilised ligand | 1 µM | remaining binding | 100%
O=c1cc(-c2cccc3c2Sc2ccccc2S3)oc(N2CCOCC2)c1 | enzyme activity | inhibitor | – | 0.5 µM | remaining activity | 106%
Cc1c(C(=O)O)cc(-c2ccc(C3CCNCC3)cc2)c2ccc(-c3ccc(C(F)(F)F)cc3)cc12 | cell-free assay | – | competition with immobilised ligand | 1 µM | remaining binding | 100%
CNC(=O)c1cc(Oc2ccc(NC(=O)Nc3ccc(Cl)c(C(F)(F)F)c3)cc2)ccn1 | enzyme activity | inhibitor | – | 0.3 µM | inhibition | 11%
O=C1c2ccccc2-c2n[nH]c3cccc1c23 | enzyme activity | inhibitor | – | 0.5 µM | activity vs control | 91.9%
N#CC1c2c([nH]c3c(Cl)c(Cl)ccc23)C(=O)NC12CCCCC2 (racemic) | thermal stability | – | DSF | 10 µM | ΔTm | 0.7 °C
CC(=O)N1CCC(c2ccc(C(=O)NC3=NCCN3)cc2C(F)(F)F)CC1 | cell-free assay | – | competition with immobilised ligand | 1 µM | remaining binding | 100%
CC1(C)NC(=O)c2[nH]c3c(Cl)c(Cl)ccc3c2C1C#N (stereo not drawn) | thermal stability | – | DSF | 10 µM | ΔTm | -0.6 °C
Cn1cc(Cl)c2c(Oc3c(F)cc(Nc4cc(Cl)nc(N)n4)cc3F)ccnc21 | cell-free assay | – | competition with immobilised ligand | 0.1 µM | remaining binding | 100%
Nc1nc(Nc2ccc(S(N)(=O)=O)cc2)nn1C(=O)c1c(F)cccc1F | cell-free assay | – | – | 0.5 µM | remaining signal | 97.7%
COc1cc(-c2cn(C3CCc4ccccc4N(CC(F)(F)F)C3=O)nn2)ccc1-n1ccc(C)n1 (stereo not drawn) | cell-free assay | – | competition with immobilised ligand | 1 µM | remaining binding | 100%
Cn1c2c(c3ccc(Cl)c(Cl)c31)C(C#N)C1(CCNCC1)NC2=O (racemic) | thermal stability | – | DSF | 10 µM | ΔTm | 1.2 °C
CC(C)(O)[C@H]1CC[C@H](Nc2ccc3ncc(-c4cccc(C(F)(F)F)c4)n3n2)CC1 | enzyme activity | inhibitor | – | 1 µM | remaining activity | 83.7%
